Measured values published in ChEMBL document CHEMBL1145938, “Synthesis and structure-activity relationship of aminobenzophenones. A novel class of p38 MAP kinase inhibitors with high antiinflammatory activity” (J Med Chem, 2003).

Tests used:
Mus musculus [1] = experiment: Inhibition of ear swelling induced by oxazolone in murine allergic contact dermatitis model at 0.001 mg/ear at 24 hr (in vivo); type: functional
Method in brief: (§1)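 Groups of six female inbred BALB/cABOM mice (18–21 g) were sensitized with oxazolone on the clipped abdomen 7 days before right-ear challenge. Compound in acetone (20 μL) or vehicle was applied once, 30 min after challenge. Ear swelling (right minus left ear thickness) was read at 24, 48 and 72 h. Values are mean % inhibition ± SEM of four or five experiments.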

Mus musculus [2] = experiment: Inhibition of ear swelling induced by oxazolone in murine allergic contact dermatitis model at 0.001 mg/ear at 72 hr (in vivo); type: functional; method in brief: as §1
[3] = target: T1, Myeloperoxidase (Mus musculus) (UniProt P11247); experiment: Inhibition of myeloperoxidase (MPO) activity induced by oxazolone in murine allergic contact dermatitis model at 0.001 mg/ear at 24 hr (in vivo); type: organism-based
T1 sequence (whole entry): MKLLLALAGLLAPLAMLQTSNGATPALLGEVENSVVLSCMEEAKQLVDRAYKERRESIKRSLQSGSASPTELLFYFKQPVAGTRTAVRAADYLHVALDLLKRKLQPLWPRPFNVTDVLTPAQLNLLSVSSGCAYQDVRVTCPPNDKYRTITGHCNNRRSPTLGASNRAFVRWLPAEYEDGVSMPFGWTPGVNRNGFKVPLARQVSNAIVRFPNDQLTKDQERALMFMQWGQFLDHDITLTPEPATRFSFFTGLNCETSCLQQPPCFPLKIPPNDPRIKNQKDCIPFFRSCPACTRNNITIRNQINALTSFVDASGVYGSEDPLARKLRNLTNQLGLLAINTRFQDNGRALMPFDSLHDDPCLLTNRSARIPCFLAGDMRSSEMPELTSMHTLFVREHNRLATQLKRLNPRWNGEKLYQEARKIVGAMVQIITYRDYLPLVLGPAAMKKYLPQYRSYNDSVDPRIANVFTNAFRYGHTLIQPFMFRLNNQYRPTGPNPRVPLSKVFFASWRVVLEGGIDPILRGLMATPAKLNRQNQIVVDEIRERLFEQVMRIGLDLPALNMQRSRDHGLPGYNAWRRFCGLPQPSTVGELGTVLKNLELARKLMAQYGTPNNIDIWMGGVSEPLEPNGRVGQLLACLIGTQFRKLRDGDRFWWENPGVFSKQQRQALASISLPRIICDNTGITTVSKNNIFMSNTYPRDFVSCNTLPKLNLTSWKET

Mus musculus [4] = experiment: Inhibition of ear swelling induced by oxazolone in murine allergic contact dermatitis model at 0.5 mg/ear at 48 hr (in vivo)
[5] = target: Mitogen-activated protein kinase; ERK1/ERK2 (Homo sapiens) (UniProt P27361+P28482); experiment: Inhibition of Mitogen-activated protein kinase 3/Mitogen-activated protein kinase 1 (ERK) at 10 uM; type: protein assay
Chain of Mitogen-activated protein kinase; ERK1/ERK2 (Homo sapiens) (P27361 whole entry, looked up): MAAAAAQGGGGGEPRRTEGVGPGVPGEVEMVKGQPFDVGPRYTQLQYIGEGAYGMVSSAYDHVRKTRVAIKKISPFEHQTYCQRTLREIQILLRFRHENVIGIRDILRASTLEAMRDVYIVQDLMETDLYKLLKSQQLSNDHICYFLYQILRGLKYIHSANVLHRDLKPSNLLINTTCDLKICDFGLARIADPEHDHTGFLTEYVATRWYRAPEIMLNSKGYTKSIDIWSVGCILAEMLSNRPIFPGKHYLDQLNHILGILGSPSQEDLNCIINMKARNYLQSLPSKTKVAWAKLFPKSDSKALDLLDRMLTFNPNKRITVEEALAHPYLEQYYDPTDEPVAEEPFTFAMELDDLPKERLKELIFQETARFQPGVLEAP
Chain of Mitogen-activated protein kinase; ERK1/ERK2 (Homo sapiens) (P28482 whole entry, looked up): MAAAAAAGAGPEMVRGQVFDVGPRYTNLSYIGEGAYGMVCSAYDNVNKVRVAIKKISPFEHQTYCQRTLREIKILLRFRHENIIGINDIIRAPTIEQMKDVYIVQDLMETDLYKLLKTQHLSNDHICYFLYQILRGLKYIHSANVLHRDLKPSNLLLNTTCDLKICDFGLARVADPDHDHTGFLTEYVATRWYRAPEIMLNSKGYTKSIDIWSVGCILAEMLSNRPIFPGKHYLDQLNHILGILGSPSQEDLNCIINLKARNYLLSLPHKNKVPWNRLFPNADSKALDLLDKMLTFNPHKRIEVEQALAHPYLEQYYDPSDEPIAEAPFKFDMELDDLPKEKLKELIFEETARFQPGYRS
Method in brief: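 MCF-7 cells stimulated with EGF; ERK1/2 activity measured with a modified cell-signalling ERK1/2 kinase kit in presence of compound.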

[6] = target: T2, Mitogen-activated protein kinase 14 (Homo sapiens, UniProt Q16539); experiment: In vitro inhibitory activity determined against human mitogen-activated protein kinase p38 alpha
T2 sequence (Q16539 whole entry): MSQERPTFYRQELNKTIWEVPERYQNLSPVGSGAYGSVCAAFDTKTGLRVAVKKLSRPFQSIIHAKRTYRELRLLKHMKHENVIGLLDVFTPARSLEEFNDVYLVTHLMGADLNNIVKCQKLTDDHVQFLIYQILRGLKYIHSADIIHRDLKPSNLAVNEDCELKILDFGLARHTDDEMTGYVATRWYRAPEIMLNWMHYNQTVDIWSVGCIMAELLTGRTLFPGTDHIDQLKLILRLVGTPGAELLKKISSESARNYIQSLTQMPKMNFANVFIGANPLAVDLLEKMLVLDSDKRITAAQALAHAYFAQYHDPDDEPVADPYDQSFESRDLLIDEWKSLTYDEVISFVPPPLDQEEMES

[7] = target: T2, Mitogen-activated protein kinase 14; experiment: Inhibition of Mitogen-activated protein kinase p38 alpha at 1 uM
Method in brief: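 FLAG-tagged p38α cDNA was transfected into COS-1 cells. Kinase activity of the expressed isoform was measured with compound at 1 μM.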

[8] = target: Mitogen-activated protein kinase 11 (Homo sapiens) (UniProt Q15759); experiment: Inhibition of Mitogen-activated protein kinase p38 beta at 1 uM
Chain of Mitogen-activated protein kinase 11 (Homo sapiens) (Q15759 whole entry, canonical isoform): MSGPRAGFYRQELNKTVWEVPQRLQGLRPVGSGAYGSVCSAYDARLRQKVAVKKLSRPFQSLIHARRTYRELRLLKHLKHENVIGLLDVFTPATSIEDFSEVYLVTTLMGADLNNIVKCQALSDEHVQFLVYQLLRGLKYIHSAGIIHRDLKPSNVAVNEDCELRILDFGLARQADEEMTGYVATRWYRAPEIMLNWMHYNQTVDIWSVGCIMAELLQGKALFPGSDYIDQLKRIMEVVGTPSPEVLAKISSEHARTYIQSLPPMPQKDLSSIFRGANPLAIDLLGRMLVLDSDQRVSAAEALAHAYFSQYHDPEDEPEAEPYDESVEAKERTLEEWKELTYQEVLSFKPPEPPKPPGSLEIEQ
Method in brief: (§2)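 FLAG-tagged p38 isoform cDNA (β2, γ or δ) transfected into COS-1 cells; kinase activity of the expressed isoform measured with compound at 1 μM.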

[9] = target: T3, Mitogen-activated protein kinase 13 (Homo sapiens) (UniProt O15264); experiment: Inhibition of Mitogen-activated protein kinase p38 delta at 1 uM; method in brief: as §2
T3 sequence (whole entry): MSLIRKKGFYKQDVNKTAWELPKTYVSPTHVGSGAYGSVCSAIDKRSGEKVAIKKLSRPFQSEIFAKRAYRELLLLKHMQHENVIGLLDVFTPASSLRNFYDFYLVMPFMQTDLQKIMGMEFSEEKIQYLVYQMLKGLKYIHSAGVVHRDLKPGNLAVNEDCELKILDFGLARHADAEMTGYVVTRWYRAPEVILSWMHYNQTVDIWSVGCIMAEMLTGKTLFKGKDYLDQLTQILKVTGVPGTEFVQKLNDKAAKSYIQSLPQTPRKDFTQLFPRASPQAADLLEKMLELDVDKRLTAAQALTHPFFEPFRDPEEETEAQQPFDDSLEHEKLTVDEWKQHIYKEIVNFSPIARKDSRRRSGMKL

[10] = target: T4, Mitogen-activated protein kinase 12 (Homo sapiens) (UniProt P53778); experiment: Inhibition of Mitogen-activated protein kinase p38 gamma at 1 uM; method in brief: as §2
T4 sequence (whole entry): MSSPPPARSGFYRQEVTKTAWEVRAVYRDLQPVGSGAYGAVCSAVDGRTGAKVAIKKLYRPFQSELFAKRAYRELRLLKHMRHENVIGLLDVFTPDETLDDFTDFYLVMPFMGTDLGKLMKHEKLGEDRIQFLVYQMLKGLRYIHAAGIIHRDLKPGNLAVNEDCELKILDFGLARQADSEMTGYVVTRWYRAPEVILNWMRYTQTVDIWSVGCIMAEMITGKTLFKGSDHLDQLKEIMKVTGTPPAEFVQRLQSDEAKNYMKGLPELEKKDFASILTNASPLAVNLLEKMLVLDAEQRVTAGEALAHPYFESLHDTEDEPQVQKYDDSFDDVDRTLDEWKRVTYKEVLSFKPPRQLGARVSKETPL

Mus musculus [11] = species: Mus musculus; experiment: Inhibition of ear swelling in oxazolone-induced murine allergic contact dermatitis at 0.5 mg/ear at 24 hr; type: functional; method in brief: as §1
Mus musculus [12] = experiment: Inhibition of ear swelling induced by 12-O-tetradecanoylphorbol-13-acetate (TPA) in murine chronic irritative contact dermatitis model at 0.5 mg/ear (in vivo); type: functional
Method in brief: (§3)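 Murine TPA-induced chronic irritative ear dermatitis, with compound given topically per ear. Ear swelling and ear weight were determined 5 h after the last application. Values are mean % inhibition ± SEM of three to five experiments.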

Mus musculus [13] = species: Mus musculus; experiment: Inhibition of ear swelling induced by oxazolone induced murine allergic contact dermatitis model at 0.5 mg/ear at 48 hr; type: functional; method in brief: as §1
Mus musculus [14] = species: Mus musculus; experiment: Inhibition of ear swelling induced by oxazolone induced murine allergic contact dermatitis model at 0.5 mg/ear at 72 hr; type: functional; method in brief: as §1
Mus musculus [15] = experiment: Inhibition of ear weight induced by 12-O-tetradecanoylphorbol-13-acetate (TPA) in murine chronic irritative contact dermatitis model at 0.5 mg/ear (in vivo); type: functional; method in brief: as §3
[16] = target: T1, Myeloperoxidase (Mus musculus); experiment: Inhibition of myeloperoxidase (MPO) activity induced by TPA in murine chronic irritative contact dermatitis model at 0.5 mg/ear (in vivo); type: organism-based
Homo sapiens [17] = species: Homo sapiens; experiment: In vitro inhibition of gamma-interferon release by human […]; type: functional
Method in brief: (§4)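 Human PBMC were isolated from buffy coats and diluted 1:1 in saline. Cells were held at 5×10^5 cells/mL in RPMI1640 with 2 mM glutamine and penicillin/streptomycin, then preincubated 30 min with compound. IL-12: 2% FCS, IFN-γ 95 ng/mL for 18 h, then LPS for 24 h. IL-2 and IFN-γ: 10% FCS, phytohemagglutinin for 48 h. Supernatant cytokine measured by sandwich ELISA.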

MAP kinase p38 [18] = target: T5, MAP kinase p38 (Homo sapiens, UniProt O15264+Q15759+Q16539+P53778); experiment: In vitro inhibition of IL1-beta release from LPS stimulated human peripheral blood mononuclear cells.; type: functional
Method in brief: (§5)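 Human PBMC from buffy coats (Lymphoprep), 5×10^5 cells/mL in RPMI1640 with 2% FCS, glutamine, penicillin/streptomycin; 30 min preincubation with compound, then LPS stimulation, 18 h at 37 °C, 5% CO2.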

MAP kinase p38 [19] = target: T5, MAP kinase p38; experiment: In vitro inhibition of TNF-alpha release from LPS stimulated human peripheral blood mononuclear cells.; type: functional; method in brief: as §5
Homo sapiens [20] = species: Homo sapiens; experiment: In vitro inhibition of cytokine IL-12 release by human […]; type: functional; method in brief: as §4
Homo sapiens [21] = species: Homo sapiens; experiment: In vitro inhibition of cytokine IL-2 release by human […]; type: functional; method in brief: as §4
MAP kinase p38 [22] = target: T5, MAP kinase p38; experiment: In vitro inhibition of cytokine IL-6 release by human […]; type: functional
Method in brief: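 PBMC isolated from buffy coats, 5×10^5 cells/mL in RPMI1640 plus 2% FCS, glutamine and antibiotics. Compound added 30 min before LPS; culture 6 h. Supernatant IL-6 or IL-8 quantified by ELISA kits.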

[23] = target: Mitogen-activated protein kinase 8 (Homo sapiens) (UniProt P45983); experiment: Inhibition of c-Jun N-terminal kinase 1 at 10 uM
Chain of Mitogen-activated protein kinase 8 (Homo sapiens) (P45983 whole entry): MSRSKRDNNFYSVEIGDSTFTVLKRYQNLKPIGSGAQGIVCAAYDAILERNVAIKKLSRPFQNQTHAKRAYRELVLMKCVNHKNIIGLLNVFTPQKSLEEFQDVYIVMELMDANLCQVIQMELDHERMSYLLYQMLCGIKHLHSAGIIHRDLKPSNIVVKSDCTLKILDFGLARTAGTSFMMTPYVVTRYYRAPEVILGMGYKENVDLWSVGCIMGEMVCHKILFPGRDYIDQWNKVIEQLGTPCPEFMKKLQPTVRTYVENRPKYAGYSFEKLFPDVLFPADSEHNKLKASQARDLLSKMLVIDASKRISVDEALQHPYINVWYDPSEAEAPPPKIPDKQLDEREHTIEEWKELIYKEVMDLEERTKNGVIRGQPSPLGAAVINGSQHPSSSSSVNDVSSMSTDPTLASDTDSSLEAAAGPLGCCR
Method in brief: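 JNK1 activity from UV-stimulated MCF-7 cells, measured with a JNK1 kinase kit in presence of compound.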

MAP kinase p38 [24] = target: T5, MAP kinase p38; experiment: In vitro inhibition of cytokine IL-10 release by human […]; type: functional
Method in brief: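 Buffy-coat PBMC at 5×10^5 cells/mL in RPMI1640 with 10% FCS, glutamine, antibiotics; 30 min compound preincubation, then phytohemagglutinin stimulation and 48 h incubation.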

MAP kinase p38 [25] = target: T5, MAP kinase p38; experiment: In vitro inhibition of cytokine IL-8 release by human peripheral blood mononuclear cells
[26] = target: T1, Myeloperoxidase (Mus musculus); experiment: Inhibition of myeloperoxidase (MPO) activity induced by oxazolone in murine allergic contact dermatitis model at 0.5 mg/ear at 72 hr (in vivo)
Mus musculus [27] = experiment: Inhibition of ear swelling in oxazolone induced murine allergic contact dermatitis model at 0.5 mg/ear at 48 hr (in vivo); type: functional; method in brief: as §1
Mus musculus [28] = experiment: Inhibition of ear swelling in oxazolone induced murine allergic contact dermatitis model at 0.5 mg/ear at 72 hr (in vivo); type: functional; method in brief: as §1
Mus musculus [29] = experiment: Inhibition of ear swelling in oxazolone-induced murine allergic contact dermatitis at 0.5 mg/ear at 24 hr (in vivo); type: functional; method in brief: as §1

CCCCO[C@]1(C(=O)CO)CCC2C3CCC4=CC(=O)CCC4(C)C3C(O)CC21C (some centres not stated)
Inhibition (Mus musculus [1]): 43% | Inhibition (Mus musculus [2]): 55% | inhibition [3]: 41% | Inhibition (Mus musculus [4]): 55%

Cc1ccccc1C(=O)c1ccc(Nc2ccc(Br)cc2N)cc1Cl
inhibition [5]: 0% | IC50 [6]: 39 nM | inhibition [7]: 82% | inhibition [8]: 93% | inhibition [9]: 0% | inhibition [10]: 0% | Inhibition (Mus musculus [11]): 35% | Inhibition (Mus musculus [12]): 27% | Inhibition (Mus musculus [13]): 38% | Inhibition (Mus musculus [14]): 46% | Inhibition (Mus musculus [15]): 34% | inhibition [16]: 79% | IC50 (Homo sapiens [17]): > 1000 nM | IC50 (MAP kinase p38 [18]): 30 nM | IC50 (MAP kinase p38 [19]): 5 nM | IC50 (Homo sapiens [20]): > 1000 nM | IC50 (Homo sapiens [21]): > 1000 nM | IC50 (MAP kinase p38 [22]): 17 nM | inhibition [23]: 0% | IC50 (MAP kinase p38 [24]): 74 nM | IC50 (MAP kinase p38 [25]): 4 nM | inhibition [26]: 56%

Cc1ccccc1C(=O)c1ccc(Nc2ccccc2N)cc1Cl
inhibition [5]: 20% | IC50 [6]: 10 nM | inhibition [7]: 88% | inhibition [8]: 93% | inhibition [9]: 8% | inhibition [10]: 0% | Inhibition (Mus musculus [27]): 46% | Inhibition (Mus musculus [28]): 46% | Inhibition (Mus musculus [29]): 43% | Inhibition (Mus musculus [12]): 37% | Inhibition (Mus musculus [15]): 27% | inhibition [16]: 73% | IC50 (Homo sapiens [17]): > 1000 nM | IC50 (MAP kinase p38 [18]): 14 nM | IC50 (MAP kinase p38 [19]): 6 nM | IC50 (Homo sapiens [20]): > 1000 nM | IC50 (Homo sapiens [21]): > 1000 nM | IC50 (MAP kinase p38 [22]): 18 nM | IC50 (MAP kinase p38 [24]): 12 nM | IC50 (MAP kinase p38 [25]): 6 nM | inhibition [26]: 56%
